Activity calls are given as the source filed them.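 The calls were made as follows, unless noted: active = visual image review flags a hit and inhibition of aggregation exceeds 20%; inconclusive = visual hit but inhibition at or below 20%; inactive = no hit on visual image review.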
Experiments:
[1] = inhibitors of TNFa-induced NFkB p65 translocation, primary screen, imaging, HUVEC, MLSMR starter and 10KST1 sets (AID 438;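 active = inhibition above 20% together with a positive visual image hit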;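 also: compound added about 3h40 before a 20 min TNFalpha stimulation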;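 as to inhibition: signal is the nuclear over cytoplasmic p65 intensity ratio per well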); conditions: HUVEC TNFa-induced p65 nuclear translocation; cell count: measured here: nuclei count (cytotoxicity indicator), at 2.08 µM; inhibition: at 2 µM, stronger effect = higher value, 0% TNFa-plus-vehicle, 100% no-TNFa wells
[2] = reduction of polyQ htt aggregates in cells – imaging, exon1htt(103Q)mCFP cells, high-content imaging, primary screen (AID 483); conditions: exon1htt(103Q)mCFP cell line, aggregate imaging, at 2 µM; inhibition of aggregation: stronger effect = higher value; nuclei count: measured here: cell count, toxicity;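 also: compound exposure lasted 3 days before fixation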;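 as to nuclei count: percent of the per-plate median nuclei count of sample wells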
[3] = endothelial E-selectin expression blockers – imaging, HUVEC, immunofluorescence, MLSMR starter and 10KST1 sets, primary screen (AID 487;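 active = visually confirmed hit in the image check and inhibition above 20%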;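 as to inhibition: signal is fraction of cell area covered by stained E-selectin grains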;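 as to nuclei count: 100% = median nuclei count of all wells on the same plate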); conditions: HUVEC TNFalpha-induced E-selectin immunofluorescence imaging, at 2 µM; inhibition: stronger effect = higher value; nuclei count: measured here: cell number, toxicity
[4] = target: Voltage-gated potassium channel subunit beta-2 (Rattus norvegicus) (UniProt P62483); experiment: inhibitors of rat Kvbeta2 reductase activity – biochemical, NADPH fluorescence, primary screen (AID 622;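 active = fluorescence slope higher than the sample average by over 3 SD, cut at about -0.22 in these data, passing the limit was not always enough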;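 also: slope of raw intensity against log time taken from 70 to 1610 s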); conditions: recombinant KvBeta, 4-cyanobenzaldehyde reduction, at 10 µM, stronger effect = higher value
Voltage-gated potassium channel subunit beta-2 (Rattus norvegicus), sequence (P62483 whole entry, looked up): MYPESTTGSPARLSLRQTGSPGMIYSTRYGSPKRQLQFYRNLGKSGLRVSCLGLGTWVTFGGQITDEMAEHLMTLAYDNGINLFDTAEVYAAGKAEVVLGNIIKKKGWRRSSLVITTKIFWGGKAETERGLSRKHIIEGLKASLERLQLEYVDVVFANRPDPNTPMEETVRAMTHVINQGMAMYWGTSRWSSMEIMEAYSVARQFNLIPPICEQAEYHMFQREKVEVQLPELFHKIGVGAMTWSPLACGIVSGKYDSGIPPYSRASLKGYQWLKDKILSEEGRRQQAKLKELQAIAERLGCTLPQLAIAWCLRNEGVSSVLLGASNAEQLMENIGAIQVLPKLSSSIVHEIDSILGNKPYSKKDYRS

[5] = target: Voltage-gated potassium channel subunit beta-2 (Rattus norvegicus) (UniProt P62483); experiment: enhancers of rat Kvbeta2 NADPH turnover – biochemical, NADPH fluorescence, primary screen (AID 623;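 active = NADPH fluorescence slope more negative than the mean of all samples by about 3 SD, 99.7% confidence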;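 also: fluorescence intensity change per second fitted from 20 to 320 s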); conditions: Recombinant KvBeta, NADPH fluorescence decrease slope, 10 min; at 10 µM; stronger effect = lower value
[6] = target: Alpha-2C adrenergic receptor (Homo sapiens) (UniProt P18825); experiment: compounds altering alpha2C-coupled GIRK flux – cell-based, HEK293 alpha2C/GIRK1/2, thallium flux, primary screen (AID 624;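 active = fluorescence slope after compound addition differing from the mean of all screened samples at 99.7% confidence, in either direction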;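 also: slope of fluorescence ratio to pre-addition baseline per second over 15 to 24 s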); conditions: thallium flux BTC fluorescence, at 10 µM, actives lie on both sides
Alpha-2C adrenergic receptor (Homo sapiens), sequence (P18825 whole entry, looked up): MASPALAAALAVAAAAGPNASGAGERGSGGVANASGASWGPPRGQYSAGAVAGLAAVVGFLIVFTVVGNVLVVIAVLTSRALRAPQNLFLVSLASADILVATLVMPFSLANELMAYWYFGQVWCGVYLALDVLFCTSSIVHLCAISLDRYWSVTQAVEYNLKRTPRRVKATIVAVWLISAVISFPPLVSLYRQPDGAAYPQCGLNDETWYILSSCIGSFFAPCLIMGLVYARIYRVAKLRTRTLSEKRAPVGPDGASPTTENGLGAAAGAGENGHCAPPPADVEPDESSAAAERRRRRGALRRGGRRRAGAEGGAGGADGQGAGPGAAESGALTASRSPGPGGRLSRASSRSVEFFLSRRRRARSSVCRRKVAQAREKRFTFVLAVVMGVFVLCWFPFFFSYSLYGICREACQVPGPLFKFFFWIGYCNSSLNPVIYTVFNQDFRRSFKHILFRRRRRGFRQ

[7] = inhibitors of larval lipid processing in zebrafish, primary screen, whole organism, PED6 fluorescence, gall bladder and intestine (AID 686;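 active = a full or partial loss of lipid-probe fluorescence in the fish gall bladder, intestine or both, judged by eye; inactive = no fluorescence loss, or compound toxic to the fish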;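 also: larvae 5 to 7 days old with five fish per well; signal comes from phospholipase A2 cleavage of quenched PED6 carried via bile; overnight exposure to compound and PED6 before scoring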); conditions: Zebrafish larvae PED6 lipid processing, fluorescence scoring; screened at 20 µM (by protocol)
Method in brief: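 system = live zebrafish larvae aged 5-7 days, whole organism | probe or stimulus = ingested quenched lipid PED6 at 100 nM | doses = 20 µM single dose | timing = overnight exposure | detection = fluorescence microscopy with visual scoring of gall bladder and intestine | read-out = visual per-well fluorescence inhibition score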

[8] = blockers of RIG-like receptor reporter activation – cell-based, Sendai virus stimulus, luciferase, 10K MLSCN set, TLR/RLR signaling modifier project, primary screen (AID 602276;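 active = inhibition at or above 50% at 10 µM; inactive = inhibition below 50%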;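 also: firefly luciferase from ISG56 promoter only with Renilla not read in this screen; 0% = Sendai virus plus DMSO and 100% = medium plus DMSO without virus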); conditions: HEK293 RL24 IRF3 luciferase reporter, at 10 µM, stronger effect = higher value
[9] = TLR3 IRF3 reporter activation blockers – cell-based, poly I:C stimulus, luciferase, 10K MLSCN set, primary screen (AID 602277;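 active = inhibition of the reporter signal at or above 50%; inactive = inhibition below 50%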); conditions: HEK293-TLR3 RL24 IRF3 luciferase reporter, at 10 µM, stronger effect = higher value

Clc1ccc(OCc2nnc(SCCN3CCCCC3)n2Cc2ccco2)cc1
cell count [1]: 587
inhibition [1]: -2.7% (inactive)
inhibition of aggregation [2]: 6% (inactive)
nuclei count [2]: 98.8%
inhibition [3]: 45.2% (inactive)
nuclei count [3]: 88.3%
fluorescence slope [4]: -0.28 (inactive)
NADPH fluorescence slope [5]: -1.2e-05 (inactive)
slope [6]: 0.00483 (inactive)
outcome [7]: active; no signal in gallbladder and intestine
inhibition [8]: 8.16% (inactive)
inhibition [9]: 13.8% (inactive)

O=C(NCCN1CCOCC1)c1ccc(CS(=O)(=O)Cc2ccccc2F)o1
cell count [1]: 536
inhibition [1]: -21.6% (inactive)
inhibition of aggregation [2]: -10.5% (inactive)
nuclei count [2]: 94.3%
inhibition [3]: -69.5% (inactive)
nuclei count [3]: 108%
fluorescence slope [4]: -0.453 (inactive)
NADPH fluorescence slope [5]: -5.9e-05 (inactive)
slope [6]: 0.00503 (inactive)
outcome [7]: inactive
inhibition [8]: 11.2% (inactive)
inhibition [9]: 9.56% (inactive)

O=C(c1ccc(S(=O)(=O)N2CCC(c3nc4ccccc4s3)CC2)cc1)N1CCOCC1
cell count [1]: 689
inhibition [1]: -2.9% (inactive)
inhibition of aggregation [2]: -25% (inactive)
nuclei count [2]: 109%
inhibition [3]: -80.2% (inactive)
nuclei count [3]: 116%
fluorescence slope [4]: -0.392 (inactive)
NADPH fluorescence slope [5]: -9.6e-07 (inactive)
slope [6]: 0.00693 (inactive)
outcome [7]: inactive
inhibition [8]: -8.58% (inactive)
inhibition [9]: 3.6% (inactive)

Cc1cnc(NC(=O)CSc2nnc(-c3ccccc3)n2Cc2ccccc2)s1
cell count [1]: 682
inhibition [1]: -5.5% (inactive)
inhibition of aggregation [2]: 14.8% (inactive)
nuclei count [2]: 102%
inhibition [3]: -19.9% (inactive)
nuclei count [3]: 105%
fluorescence slope [4]: -0.493 (inactive)
NADPH fluorescence slope [5]: 5.3e-05 (inactive)
slope [6]: 0.00426 (inactive)
outcome [7]: inactive
inhibition [8]: -3.73% (inactive)
inhibition [9]: -7.1% (inactive)

O=C(Nc1cccnc1)Nc1ccc(F)c(Cl)c1
cell count [1]: 347
inhibition [1]: 11.8% (inactive)
inhibition of aggregation [2]: -11.4% (inactive)
nuclei count [2]: 94.2%
inhibition [3]: -15.8% (inactive)
nuclei count [3]: 107%
fluorescence slope [4]: -0.517 (inactive)
NADPH fluorescence slope [5]: 1.7e-05 (inactive)
slope [6]: 0.00552 (inactive)
outcome [7]: inactive; toxic
inhibition [8]: -39.2% (inactive)
inhibition [9]: -103% (inactive)

Cc1cc(Br)c(S(=O)(=O)n2nnc3ccccc32)cc1C
cell count [1]: 608
inhibition [1]: -4.5% (inactive)
inhibition of aggregation [2]: 3.7% (inactive)
nuclei count [2]: 81.9%
inhibition [3]: 29% (inactive)
nuclei count [3]: 107%
fluorescence slope [4]: -0.326 (inactive)
NADPH fluorescence slope [5]: 2.1e-05 (inactive)
slope [6]: 0.00509 (inactive)
outcome [7]: inactive
inhibition [8]: 13.1% (inactive)
inhibition [9]: 12.1% (inactive)

CC(=O)c1cccc(NC(=O)NCc2ccco2)c1
cell count [1]: 385
inhibition [1]: 0.8% (inactive)
inhibition of aggregation [2]: -4.5% (inactive)
nuclei count [2]: 74.6%
inhibition [3]: -43.8% (inactive)
nuclei count [3]: 79.8%
fluorescence slope [4]: -0.386 (inactive)
NADPH fluorescence slope [5]: 6.8e-06 (inactive)
slope [6]: 0.00558 (inactive)
outcome [7]: inactive
inhibition [8]: -3.74% (inactive)
inhibition [9]: -37.3% (inactive)

Cc1c(CNCc2cccs2)c(C(=O)O)c(C)n1Cc1ccccc1
cell count [1]: 451
inhibition [1]: 5.5% (inactive)
inhibition of aggregation [2]: 3.1% (inactive)
nuclei count [2]: 115%
inhibition [3]: -30.9% (inactive)
nuclei count [3]: 101%
fluorescence slope [4]: -0.454 (inactive)
NADPH fluorescence slope [5]: -7.6e-05 (inactive)
slope [6]: 0.00618 (inactive)
outcome [7]: inactive
inhibition [8]: 18.8% (inactive)
inhibition [9]: 17% (inactive)

O=C(NC1CCCCCC1)c1cc(S(=O)(=O)N2CCC3(CC2)OCCO3)ccc1F
cell count [1]: 503
inhibition [1]: -21.4% (inactive)
inhibition of aggregation [2]: -53.3% (inactive)
nuclei count [2]: 72.9%
inhibition [3]: -16.2% (inactive)
nuclei count [3]: 83.7%
fluorescence slope [4]: -0.36 (inactive)
NADPH fluorescence slope [5]: 9e-06 (inactive)
slope [6]: 0.00552 (inactive)
outcome [7]: inactive
inhibition [8]: -15.5% (inactive)
inhibition [9]: -37.6% (inactive)

Cc1cc(C)nc(N2CCC(C(=O)Nc3ccc(Oc4ccccc4)cc3)CC2)n1
cell count [1]: 706
inhibition [1]: -15% (inactive)
inhibition of aggregation [2]: -11% (inactive)
nuclei count [2]: 122%
inhibition [3]: -54.3% (inactive)
nuclei count [3]: 116%
fluorescence slope [4]: -0.432 (inactive)
NADPH fluorescence slope [5]: -5.6e-05 (inactive)
slope [6]: 0.00595 (inactive)
outcome [7]: inactive
inhibition [8]: 13% (inactive)
inhibition [9]: 11% (inactive)

CC(C)CC(c1nnnn1C(C)(C)C)N1CCN(C2CCCC2)CC1 (stereo not drawn)
cell count [1]: 487
inhibition [1]: 7.1% (inactive)
inhibition of aggregation [2]: -11.7% (inactive)
nuclei count [2]: 98.2%
inhibition [3]: -5.6% (inactive)
nuclei count [3]: 109%
fluorescence slope [4]: -0.33 (inactive)
NADPH fluorescence slope [5]: -6.5e-05 (inactive)
slope [6]: 0.00477 (inactive)
outcome [7]: inactive
inhibition [8]: 5.92% (inactive)
inhibition [9]: 13.5% (inactive)

COc1ccc(NC(=O)CC2CCCCC2)cc1OC
cell count [1]: 258
inhibition [1]: -5.5% (inactive)
inhibition of aggregation [2]: -4.8% (inactive)
nuclei count [2]: 91.1%
inhibition [3]: -69.1% (inactive)
nuclei count [3]: 99.7%
fluorescence slope [4]: -0.356 (inactive)
NADPH fluorescence slope [5]: -2.3e-05 (inactive)
slope [6]: 0.00718 (inactive)
outcome [7]: inactive
inhibition [8]: -6.37% (inactive)
inhibition [9]: -23% (inactive)

COc1ccccc1NC(=O)N(Cc1ccco1)Cc1cc2c(C)ccc(C)c2[nH]c1=O
cell count [1]: 722
inhibition [1]: -11.9% (inactive)
inhibition of aggregation [2]: 2.5% (inactive)
nuclei count [2]: 98.7%
inhibition [3]: -13.2% (inactive)
nuclei count [3]: 100%
fluorescence slope [4]: -0.463 (inactive)
NADPH fluorescence slope [5]: -4.7e-05 (inactive)
slope [6]: 0.00639 (inactive)
outcome [7]: inactive
inhibition [8]: 12.5% (inactive)
inhibition [9]: 5.06% (inactive)

Cc1nc(-c2ccccc2)sc1C(N)=O
cell count [1]: 424
inhibition [1]: 4.7% (inactive)
inhibition of aggregation [2]: 25.4% (inactive)
nuclei count [2]: 104%
inhibition [3]: -40.1% (inactive)
nuclei count [3]: 117%
fluorescence slope [4]: -0.524 (inactive)
NADPH fluorescence slope [5]: 1.6e-05 (inactive)
slope [6]: 0.0052 (inactive)
outcome [7]: inactive
inhibition [8]: -21.5% (inactive)
inhibition [9]: -49.1% (inactive)
